Screening data (PubChem BioAssay)
Hep lipid drop: inhibitors of hepatocyte lipid droplet formation, primary screen, imaging, high-throughput imaging, BODIPY stain; actives 0.4% (n = 240,000); AML12 mouse hepatocytes, oleate lipid droplets; AID 1656, 2009; inhibition, % at 6.5 µM;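 active means lipid droplet intensity inhibited by at least 50%, with more than 500 cells counted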
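Material – mouse AML12 hepatocyte cell line, fixed after treatment · Compound dosing – one dose, 6.5 µM compound · Times – compound with oleate, overnight · Measured by – Image-based BODIPY and DAPI two-channel analysis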
MrgX1 antag: antagonists of human MrgX1 receptor, primary screen, HEK293 cells, Fluo-4 calcium flux; Mas-related G-protein coupled receptor member X1 (Homo sapiens), Q96LB2; BAM8-22 antagonism; hits give low values; B-score at 10 µM; actives 1.3% (n = 310,000); AID 588676, 2011;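 active means calcium-response B-score plate-corrected more than 3 library SD below zero, starting fluorescence within 5 deviations, no agonist response on first addition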;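 further: peak minus trough fluorescence over baseline after final BAM8-22 challenge near maximal dose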
Target sequence (Q96LB2 whole entry, looked up): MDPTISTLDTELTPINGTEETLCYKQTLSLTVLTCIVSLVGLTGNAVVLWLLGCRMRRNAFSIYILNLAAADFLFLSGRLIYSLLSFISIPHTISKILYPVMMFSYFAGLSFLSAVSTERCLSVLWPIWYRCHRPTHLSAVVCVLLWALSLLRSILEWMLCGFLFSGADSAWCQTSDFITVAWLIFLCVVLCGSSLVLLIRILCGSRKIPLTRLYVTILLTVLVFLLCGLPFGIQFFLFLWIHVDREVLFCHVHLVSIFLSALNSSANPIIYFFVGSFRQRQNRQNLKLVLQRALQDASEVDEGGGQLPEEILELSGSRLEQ
RGS4 inh: RGS4 inhibitors, primary screen, cell-based, HEK293 M3R inducible RGS4, calcium flux; Regulator of G-protein signaling 4 (Homo sapiens), P49798; Fluo-4 calcium flux; hits give high values; triggered by carbachol at its EC20; B-score at 10 µM; actives 0.45% (n = 310,000);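 active means B-score, a plate-corrected calcium signal, over three deviations above library mean, with baseline fluorescence within five deviations of library mean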;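 further: RGS4 expression induced by doxycycline in cells with stable M3 receptor; B-score is computed from the integrated fluorescence ratio over baseline after carbachol; higher B-score means a larger calcium signal and so more RGS4 inhibition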
Target sequence (P49798 whole entry, looked up): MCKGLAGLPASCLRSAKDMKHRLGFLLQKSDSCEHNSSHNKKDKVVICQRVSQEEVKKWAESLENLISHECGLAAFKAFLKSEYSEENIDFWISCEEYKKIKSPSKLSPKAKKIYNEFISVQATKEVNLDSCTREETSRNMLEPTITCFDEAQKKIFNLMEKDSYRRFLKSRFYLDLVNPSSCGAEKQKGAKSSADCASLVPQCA
MrgX1 agonist: agonists of human MrgX1 receptor, primary screen, HEK293 cells, Fluo-4 calcium flux; Mas-related G-protein coupled receptor member X1 (Homo sapiens), Q96LB2; Fluo-4 calcium fluorescence, agonist mode; hits give high values; B-score at 10 µM; actives 0.44% (n = 310,000); AID 588627, 2011;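 active means calcium response B-score plate-corrected fluorescence ratio at least 3 library SD, with starting fluorescence B-score inside 5 SD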
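Material: MrgX1-expressing HEK293 cells; input: 15,000 cells per well; doses: test compound given as first of three sequential additions; schedule: overnight plating before 1 h dye loading; technique: Fluo-4 NW calcium-flux fluorescence, kinetic read; evaluation: baseline-normalised fluorescence change ratio, B-scored; control set: plate-wise positive and negative controls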
RGS4 pot: RGS4 potentiators or activators, primary screen, cell-based, HEK293 M3R inducible RGS4, calcium flux; carbachol calcium flux Fluo4; hits give low values; B-score at 10 µM; actives 0.92% (n = 310,000);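 active means B-score of the integrated calcium signal more than 4 SD below the library mean, with starting fluorescence not abnormally high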;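 further: negative B-score means reduced calcium response which marks RGS4 activation or potentiation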
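Reagent: ECmax carbachol challenge; Test system: M3R-expressing HEK293 line, RGS4 induced by doxycycline; Schedule: overnight RGS4 induction, 30 min dye load 37 °C, 20 min compound RT; Detection: calcium dye Fluo4 fluorescence; Read-out: Agonist-evoked peak-minus-minimum fluorescence over baseline, integrated ratio, B score.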
MrgX1 PAM: positive allosteric modulators of MrgX1, primary screen, HEK293 cells, Fluo-4 calcium flux. actives 0.63% (n = 310,000). AID 588675, 2011. FDSS; hits give high values. B-score at 10 µM;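 active means plate-corrected calcium response at least 3 library SD above typical, normal starting fluorescence, not activating the receptor alone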;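 further: compound read alongside a low EC10 to EC30 dose of BAM8-22 agonist; peak minus trough fluorescence over baseline measured at the second addition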
Of the large screens only hits and unclear results are named; the others gave an inactive call. In the library only some 3.8% were active in any assay of this set; here they are far more common.

C=CCN1C=CC=C/C1=C1\SC(=S)N(C)C1=O	RGS4 pot -8.3
Cc1nc(N/N=C/c2ccc(O)cc2O)cc(N2CCOCC2)n1	RGS4 pot -7.6
Cc1ccnc(NS(=O)(=O)c2ccc(NC(=O)c3cc(-c4ccc(Br)cc4)nc4ccccc34)cc2)n1	none
COc1ccccc1CNC(=O)C1CCN(c2ncnc3c2nc2n3CCCCC2)CC1	none
O=C1S/C(=C/c2ccc(N3CCOCC3)o2)C(=O)N1Cc1ccc(F)cc1	MrgX1 agonist 46 (no result: Hep lipid drop)
CCNC(=S)N/N=C/c1cccc(OCc2c(F)cccc2Cl)c1	none
COc1cc(/C=N/Nc2ccc(C(F)(F)F)cn2)ccc1O	MrgX1 PAM 7.5
COC(=O)c1cccc(Cn2nc(C)c([N+](=O)[O-])c2C)c1	MrgX1 antag -6.6
O=C(Nc1cc2c3c(c1)C1CCCC1CN3CC1CCCC21)c1ccccc1 (configuration not stated)	MrgX1 antag -13, RGS4 pot -9.8 (no result: Hep lipid drop)
COC(=O)c1ccc(=O)c2nc3/c(=C/O)c(O)cc(=O)c3[nH]c12	none (no result: RGS4 inh, RGS4 pot)
Cc1nn(C)c(C)c1NC(=O)CC12CC3CC(CC(C3)C1)C2	none
O=C(CN1CCCC1)N1c2ccccc2Sc2ccc(C(F)(F)F)cc21	RGS4 pot -8.1
O=C(CCc1ccccc1)NCc1ccc(F)cc1	none
CC1(C)S[C@@H]2[C@H](NC(=O)C(NC(=O)N3CCNC3=O)c3ccccc3)C(=O)N2[C@H]1C(=O)O (some centres not stated)	none (no result: Hep lipid drop)
CC1(C)CC2CC(C)(CN2CC(O)c2ccccc2)C1 (configuration not stated)	none
Cc1ccc(NS(=O)(=O)c2cc(Br)cnc2N)c(Cl)c1	RGS4 pot -7
COc1ccccc1OCCCOc1ccc(/C=C2\SC(=O)NC2=O)cc1OC	RGS4 pot -7.73
COc1cccc(/C=N/n2c(N)c(S(=O)(=O)c3cccs3)c3nc4ccccc4nc32)c1OC	none (no result: Hep lipid drop)
CCc1c(C)nc2cc(-c3ccc(Cl)cc3)[nH]n2c1=O	none (no result: Hep lipid drop)
COC(=O)c1ccc(C(=O)OC)c(NC(=O)COC(=O)CCOc2ccc(C)cc2)c1	none (no result: Hep lipid drop)
COc1ccc(-n2nc(C(=O)N3CCC(N4CCCCC4)CC3)c3c4ccccc4n(C)c3c2=O)cc1	none
CC(C)NC(=O)c1ccccc1NC(=O)/C=C/c1cccc([N+](=O)[O-])c1	MrgX1 antag -4.5
CCOC(=O)N1CCN(CC(O)COc2ccc(C)c(C)c2)CC1 (configuration not stated)	none
Cc1ccccc1CNS(=O)(=O)c1c(C(=O)N2CCCCC2)c(C)n(C)c1C	none
O=C(NCCc1ccccc1)c1ccc(NCC2CCCO2)c([N+](=O)[O-])c1 (configuration not stated)	none
CCN(CC)CCNC(=O)c1ccc(NC(=O)c2cn(-c3ccccc3)nc2-c2cccs2)cc1	RGS4 pot -8.1
O=C(NCCN1CCOCC1)C1CCN(c2ncnc3c2sc2cccc(F)c23)CC1	none (no result: Hep lipid drop)
COc1ccc(-c2oc3ccccc3c2C(=O)OCc2ccccc2)cc1	MrgX1 PAM 8.1 (no result: Hep lipid drop)
Cc1cccc(/C=N\N=C\c2cccc(C)c2)c1	none
CCNC(=S)NNC(=O)CCn1cc(C)cn1	none
Cc1c(CCOC(=O)C23CC4CC(CC(C)(C4)C2)C3)sc[n+]1Cc1ccccc1	none (no result: Hep lipid drop)
CCC(O)CNc1nc(SC)nc2sc3c(c12)CCN(C)C3 (configuration not stated)	RGS4 pot -7.2
COc1ccccc1N(CC(O)COc1c(C)cc(C)cc1C)S(=O)(=O)c1ccccc1 (configuration not stated)	MrgX1 PAM 7.9
COc1cc(CNC(C)(C)C)cc(Br)c1OCc1cccs1	MrgX1 antag -6.1
N=C1S/C(=C\c2ccco2)C(=O)N1c1nccs1	MrgX1 agonist 48
CCN(CC)CCN(C(=O)c1ccc2c(c1)CCCC2)c1nc2ccc(C)cc2s1	none
Cc1ccc(C(=O)C[n+]2cc(Br)cc(Br)c2)cc1	MrgX1 PAM 15
CN(CC(=O)NCc1ccc(F)cc1)CC(=O)Nc1ccc(Cl)c(C(F)(F)F)c1	MrgX1 antag -5.6
CC(C)CCNC(=O)c1c(CSc2ccc(Cl)cc2)noc1C(=O)NCc1ccccc1	none (no result: Hep lipid drop)
CCOC(=O)C1=C(C)N=c2s/c(=C\c3ccc(O)c([N+](=O)[O-])c3)c(=O)n2C1c1ccccc1OC (configuration not stated)	MrgX1 antag -4.6
N#Cc1nc(-c2cccs2)oc1NCc1ccc2c(c1)OCO2	none (no result: Hep lipid drop)
COc1ccc2cc(C(=O)/C=C/c3cc(OC)c(O)c(OC)c3)ccc2c1	none
COc1ccc(N2CCN(C3CCCN(Cc4ccc(F)cc4Cl)C3)CC2)cc1 (configuration not stated)	none
COC(CNC(=O)[C@H](CSCc1ccccc1)N1Cc2ccccc2C1=O)OC	MrgX1 PAM 8.2
O=C(CCN1C(=O)C2C3CCC(C3)C2C1=O)OCC(=O)c1ccc(Cl)cc1 (configuration not stated)	none
COc1ccc(-c2oc3ccccc3c2C(=O)OCc2ccc(O)cc2)cc1	none (no result: Hep lipid drop)
Cc1ccc(S(=O)(=O)/N=C(/Nc2cccc3ccccc23)c2ccc(F)cc2)cc1	none
Cc1ccc(C2=NOC(=O)/C2=C\c2ccccc2)cc1	none (no result: Hep lipid drop)
c1cncc(-c2nc(NCCCn3ccnc3)c3ccccc3n2)c1	RGS4 pot -7
Cc1cc(OCC(=O)Nc2ccc(CN3CCOCC3)cc2)c2c(C)c(C)c(=O)oc2c1	none
CC(CNC(=O)c1cccs1)c1ccc([N+](=O)[O-])cc1 (configuration not stated)	MrgX1 antag -4.6
CSc1nc(NCc2ccco2)c2c3c(sc2n1)CN(C)CC3	MrgX1 antag -4.7, RGS4 pot -7.7
O=C(/C=C/c1ccc([N+](=O)[O-])s1)N1CCCC1	MrgX1 antag -4.6
CS(=O)(=O)N1N=C(c2ccc3nccnc3c2)CC1c1ccccc1 (configuration not stated)	MrgX1 PAM 6.5 (no result: Hep lipid drop)
CCOC(=O)C(=NCCOC)NNc1cc(Cl)ccc1Cl	none
CCOc1ccc(-c2c(C(=O)N/N=C/c3ccoc3)nnn2-c2nonc2N)cc1	none
COCCNC(=O)CS(=O)Cc1nc(-c2ccccc2C)oc1C (configuration not stated)	MrgX1 antag -5.3 (no result: Hep lipid drop)
CCN(CC)C(=O)c1c2c(nc3ccccc13)-c1ccccc1CC2	RGS4 pot -7
